From PubChem BioAssay
Only some compounds are listed: those with a hit (about 2.1% of all), similar ones and a draw of the others.
MT stabilize HCS: microtubule stabilizers in HeLa cells, primary screen, imaging, high-content imaging; HeLa tubulin immunostaining HCS, 24 h; share of cells brighter than vehicle mean+2SD; % tubulin-high responders, % at 10 µM; 0.83% of 200,000 active; AID 2205, 2009;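 active = plate Z-score above 3 for both tubulin-high and condensed-nucleus cell shares, with cell loss under 80%, at 10 µM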;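 also: anti alpha tubulin signal scored within the nucleus-defined area of each cell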
KLF5 inh: KLF5 expression inhibitors, primary screen, DLD-1 cells, luminescence | 0.23% of 290,000 active | DLD-1 KLF5 promoter-luciferase reporter | inhibition, % at 5 µM;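 active = inhibition above a per-plate limit of that plate's mean compound inhibition plus 3 SD, cut at about 60% in these data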;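 also: higher means less KLF5 promoter-driven luciferase light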
BaF3 parental: parental Ba/F3 cell viability inhibition, counter-screen for JAK2V617F inhibitor project, murine pro-B, CellTiter-Glo luminescence; AID 1486, 2009; inhibition, % at 5.6 µM; 1.1% of 220,000 active; CellTiter-Glo ATP luminescence;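 active = inhibition above a per-campaign cutoff, the mean inhibition of all tested compounds plus 3 SD, cut at about 27% in these data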
Ba/F3 V617F tox: reduced viability of JAK2V617F-dependent Ba/F3 cells, primary screen, JAK2V617F inhibitor project, cell-based, Ba/F3 EpoR-JAK2V617F, luminescence; ATP luminescence; inhibition, % at 5.6 µM; 1.1% of 220,000 active; AID 1446, 2008;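 active = inhibition above the campaign mean plus 3 SD over all tested compounds, cut at about 24% in these data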;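 also: cytokine-independent growth of Ba/F3 cells driven by EpoR plus mutant JAK2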
b-catenin transl: modulators of beta-catenin nuclear translocation, primary screen, imaging, HeLa cells, immunofluorescence, high-content | 0.3% of 190,000 active | AID 1665, 2009 | nuclear translocation activity, % at 5 µM;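 active = nuclear translocation activity above 50% at 5 µM, with a well cell count of 50 or more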;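 also: per-cell ratio of nuclear to cytoplasmic median beta-catenin stain intensity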
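Signal – beta-catenin immunofluorescence imaging with DAPI · Test system – human HeLa cell line · Dosing – 5 µM primary single dose, 0.1% DMSO, 0.02–20 µM confirmation series · Measure – % activation, nuclear-to-cytoplasmic median beta-catenin signal ratio per cell · Incubation – 24 h compound exposure at 37°C, 5% CO2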
IEC-6 cytotox: cytotoxicity in IEC-6 intestinal epithelial cells, primary screen, cytotoxicity control for KLF5 inhibitor project, cell-based, luminescence. IEC-6 cytotoxicity, luminescence viability. 0.78% of 290,000 active. AID 1825, 2009. inhibition, % at 5 µM; in the data active = inhibition above about 22%
Each line names hits and unclear results; the compound was inactive in the other large screens.

O=C(COC(=O)C1CCN(S(=O)(=O)c2cccc3cccnc23)CC1)c1ccccc1	BaF3 parental 63.5, Ba/F3 V617F tox 28.6
COc1ccc(-c2nnc(NC(=O)c3cc(Cl)ccc3Cl)o2)cc1	none (no result: b-catenin transl)
COc1ccc(CC(=O)Nc2cc(Cl)ccc2O)cc1	BaF3 parental 42, Ba/F3 V617F tox 70
O=C(NC1=C(Nc2ccc(Cl)cc2)C(=O)c2ccccc2C1=O)c1ccccc1	none
COc1ccc(-c2cnnc(N/N=C/c3ccc(-c4ccc([N+](=O)[O-])cc4)o3)n2)cc1	MT stabilize HCS 39.7, b-catenin transl 81.3
COc1ccc(/C=C/C(=O)O)cc1S(=O)(=O)NCc1ccco1	none (no result: MT stabilize HCS)
CC(C(=O)Nc1ccccc1-c1ccccc1)N(C)Cc1nc2ccccc2c(=O)[nH]1 (configuration not stated)	MT stabilize HCS 24
CCOC(=O)c1[nH]cnc1C(=O)Nc1ccccc1OC	none
COc1ccc(CNC(=O)C/C(C)=N/NC(=O)COc2ccc(C)cc2Br)cc1	b-catenin transl 146
COc1ccc(NC2=CC(=O)CC(c3ccccc3)C2)c(OC)c1 (configuration not stated)	MT stabilize HCS 32, BaF3 parental 43, Ba/F3 V617F tox 39, b-catenin transl 82
CC(=O)N1C=Cc2c(c(C)c3c([nH]c4ccccc43)c2C)C1	BaF3 parental 69, Ba/F3 V617F tox 80, IEC-6 cytotox 69 (no result: MT stabilize HCS)
Oc1ccccc1-c1nc2c3ccccc3c3ccccc3c2[nH]1	none (no result: MT stabilize HCS)
CN(c1ccccc1C(=O)O)S(C)(=O)=O	none
O=C(N/N=C/c1ccco1)c1ccc(Br)o1	BaF3 parental 96
COC(=O)c1ccc(-c2nc3ccccc3o2)cc1	none (no result: MT stabilize HCS, KLF5 inh, BaF3 parental, Ba/F3 V617F tox, IEC-6 cytotox)
COCC(C)n1c(SCc2nc3ccccc3c(=O)[nH]2)nc2ccccc2c1=O (configuration not stated)	IEC-6 cytotox 33.6
O=C(C[n+]1cc(-c2ccccc2)n2c1CCC2)N1c2ccccc2Sc2ccccc21	none
CN1/C(=C/C(=S)NC(=O)C2(C)CC2(Cl)Cl)C(C)(C)c2ccccc21 (configuration not stated)	BaF3 parental 58
CCOc1ccccc1NC1=CC(=O)CC(c2ccccc2)C1 (configuration not stated)	MT stabilize HCS 25
O=C(CSc1nnc(-c2ccco2)o1)Nc1ccccc1Cl	none (no result: MT stabilize HCS, BaF3 parental, Ba/F3 V617F tox, b-catenin transl)
COc1ccc(CCn2c(N)c(C(=O)NCc3ccco3)c3nc4ccccc4nc32)cc1	MT stabilize HCS 15, BaF3 parental 38, Ba/F3 V617F tox 37
COc1cccc(N2CCN(C(=O)c3[nH]c(C)c(C(C)=O)c3C)CC2)c1	BaF3 parental 35.2, b-catenin transl 59.7
COCCCN1C(=O)c2[nH]nc(-c3ccccc3O)c2C1c1ccc(Cl)cc1 (configuration not stated)	MT stabilize HCS 44
FC(F)(F)c1cccc(CN2CCC(c3cc(-c4cccs4)n[nH]3)CC2)c1	MT stabilize HCS 29
COc1cc(/C=C/C(=O)O)cc(S(=O)(=O)NCc2ccco2)c1OC	BaF3 parental 90
O=c1[nH]c2ccccc2n1C1=CCNCC1	none (no result: MT stabilize HCS)
CC(=O)Nc1ccc(S(=O)(=O)NC2CC2)cc1	none (no result: MT stabilize HCS, BaF3 parental, Ba/F3 V617F tox, b-catenin transl)
CCS(=O)(=O)NCCNc1ccc([N+](=O)[O-])cc1	none
Nc1nc(N)c2c(ccc3nccc32)[nH]1	BaF3 parental 102, Ba/F3 V617F tox 94, IEC-6 cytotox 71 (no result: MT stabilize HCS)
Cc1cccc(-c2c3c(=O)n(C)c(=O)n(C)c3c3cccnn23)c1	none
Cc1cc(S(=O)(=O)N2CCN=C2c2ccccc2)ccc1F	none
COC(=O)CSC1=C(C#N)C(c2ccsc2)CC(=O)N1 (configuration not stated)	MT stabilize HCS 44.8
CCOc1cc(C(=O)N/N=C/C(Br)=C/c2ccccc2)cc(OCC)c1OCC	MT stabilize HCS 9.1 (no result: b-catenin transl)
CCOc1ccc(-c2nc(CSc3nncs3)cs2)cc1OC	none
COc1ccc(C(=O)N=C2SC3CS(=O)(=O)CC3N2c2ccc(N(C)C)cc2)cc1OC (configuration not stated)	none (no result: MT stabilize HCS, BaF3 parental, Ba/F3 V617F tox, b-catenin transl)
COc1ccc(Cl)cc1N(C(=O)c1ccco1)C(C(=O)NC1CCCC1)c1ccco1 (configuration not stated)	none (no result: MT stabilize HCS, BaF3 parental, Ba/F3 V617F tox, b-catenin transl)
CCOCC(O)CNc1ccccc1 (configuration not stated)	none
CCn1cnc2scc(-c3ccccc3)c2c1=O	none (no result: b-catenin transl)
CC(C)N(Cc1ccccc1)C(=O)CCS(=O)(=O)c1ccc2c(c1)oc(=O)n2C	none (no result: MT stabilize HCS, BaF3 parental, Ba/F3 V617F tox, b-catenin transl)
CCOC(=O)Cc1ccc(NC(=O)c2cccc([N+](=O)[O-])c2)cc1	none
CN1/C(=C\C(=S)NC(=O)c2ccccc2Cl)C(C)(C)c2ccccc21	BaF3 parental 63, Ba/F3 V617F tox 70
COCCn1cnnc1SCC(=O)Nc1cc(OC)c([N+](=O)[O-])cc1C	none
CCOC(=O)c1c(C)[nH]c(C(=O)N/N=C\c2ccccc2Cl)c1C	MT stabilize HCS 23
CC(=O)N1CSCC1C(=O)NNS(=O)(=O)c1cccc(C(F)(F)F)c1 (configuration not stated)	none (no result: MT stabilize HCS)
COc1ccc(O)c(C(=O)c2cnc3nc4ccccc4n3c2)c1	MT stabilize HCS 28, b-catenin transl 76
Cc1cccc(C)c1-n1c(C)cc(/C=N\Nc2ccc([N+](=O)[O-])cn2)c1C	none
Cc1ccc(O)c(NC(=O)CCC2CCCCC2)c1	BaF3 parental 58, Ba/F3 V617F tox 73
COc1ccccc1/C=N/N1C(=O)C(CC(=O)Nc2ccc([N+](=O)[O-])cc2OC)SC1=Nc1cccc(C)c1C (configuration not stated)	MT stabilize HCS 19
Cc1cc(SCC(=O)N/N=C/c2ccc(C(=O)O)cc2)nc2ccccc12	none (no result: MT stabilize HCS, BaF3 parental, Ba/F3 V617F tox, b-catenin transl)
Cc1ccc(-c2nc3ccccn3c2Nc2ccccc2)o1	BaF3 parental 92
COc1ccc(N2CCN(c3oc(COc4ccccc4)nc3C#N)CC2)cc1	none
O=C1/C(=C/c2ccncc2)CCC/C1=C\c1ccncc1	MT stabilize HCS 31 (no result: b-catenin transl)
CC(C(=O)Nc1ccc(N2CCOCC2)cc1)N1C(=O)c2ccccc2C1=O (configuration not stated)	none (no result: b-catenin transl)
COc1ccc(S(=O)(=O)Nc2cc(Sc3ncn[nH]3)c(O)c3ccccc23)cc1	KLF5 inh 89, BaF3 parental 87, Ba/F3 V617F tox 90 (no result: b-catenin transl)
CCOC(=O)C(C)Oc1cccc2c(=O)n(CC(=O)Nc3ccc4c(c3)OCCO4)ccc12 (configuration not stated)	none
Cc1ccc(C(=O)N2CCOCC2)c(F)c1F	BaF3 parental 90
O=S(=O)(c1ccc(F)cc1)c1snnc1-c1ccccc1	BaF3 parental 68, Ba/F3 V617F tox 61
Cc1cccc2cc3c(N)c(C(=O)N4CCc5ccccc54)sc3nc12	MT stabilize HCS 12
C#CC[N+](C)(C)CCCCCCCC	BaF3 parental 43, Ba/F3 V617F tox 66
